From the M2OR odorant receptor database
Changes are numbered by the printed parent chain.

How the values were obtained:
Conditions in all cases: stereoisomer not certain
OR2A1 T73A R74C S168C = system: T1, OR2A1 T73A R74C S168C
T1 sequence (whole entry): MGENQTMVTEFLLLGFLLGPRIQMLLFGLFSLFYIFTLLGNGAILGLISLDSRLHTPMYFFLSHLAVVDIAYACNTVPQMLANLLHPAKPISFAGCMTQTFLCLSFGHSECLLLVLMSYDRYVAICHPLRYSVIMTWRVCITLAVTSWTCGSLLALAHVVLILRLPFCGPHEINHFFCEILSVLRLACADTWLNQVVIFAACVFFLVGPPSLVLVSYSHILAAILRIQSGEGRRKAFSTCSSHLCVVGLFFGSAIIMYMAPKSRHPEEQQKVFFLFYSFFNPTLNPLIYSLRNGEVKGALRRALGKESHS
How it was run: (§1)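 Assay methods differ from source to source, frequently being transient luciferase assays in mammalian cell lines. For each receptor–molecule pair, the label responsive (active) applies when the original authors judged the measured signal statistically different from baseline, and non-responsive (inactive) applies otherwise.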

OR2A12 (Homo sapiens) = target: T2, OR2A12 (Homo sapiens) (UniProt Q8NGT7)
T2 sequence (whole entry): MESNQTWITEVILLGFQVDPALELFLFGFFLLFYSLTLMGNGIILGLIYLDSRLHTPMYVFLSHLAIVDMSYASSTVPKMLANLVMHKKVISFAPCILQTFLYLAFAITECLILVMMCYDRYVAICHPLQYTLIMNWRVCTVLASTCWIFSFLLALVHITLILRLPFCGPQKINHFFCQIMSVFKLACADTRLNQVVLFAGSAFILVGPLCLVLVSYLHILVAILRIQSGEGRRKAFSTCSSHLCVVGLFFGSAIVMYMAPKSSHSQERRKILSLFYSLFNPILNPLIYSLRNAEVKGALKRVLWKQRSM
How it was run: as §1

OR2A14 (Homo sapiens) = target: T3, OR2A14 (Homo sapiens) (UniProt Q96R47)
T3 sequence (whole entry): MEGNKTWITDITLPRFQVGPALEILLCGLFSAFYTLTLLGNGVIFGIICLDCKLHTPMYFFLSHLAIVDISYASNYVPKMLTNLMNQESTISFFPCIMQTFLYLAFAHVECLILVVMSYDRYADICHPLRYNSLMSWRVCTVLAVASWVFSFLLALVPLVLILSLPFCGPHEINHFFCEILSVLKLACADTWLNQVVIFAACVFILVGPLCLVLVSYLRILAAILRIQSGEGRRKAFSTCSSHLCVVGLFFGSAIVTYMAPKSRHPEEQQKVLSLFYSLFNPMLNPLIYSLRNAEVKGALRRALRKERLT
How it was run: as §1

OR2A2 (Homo sapiens) = target: T4, OR2A2 (Homo sapiens) (UniProt Q6IF42)
T4 sequence (whole entry): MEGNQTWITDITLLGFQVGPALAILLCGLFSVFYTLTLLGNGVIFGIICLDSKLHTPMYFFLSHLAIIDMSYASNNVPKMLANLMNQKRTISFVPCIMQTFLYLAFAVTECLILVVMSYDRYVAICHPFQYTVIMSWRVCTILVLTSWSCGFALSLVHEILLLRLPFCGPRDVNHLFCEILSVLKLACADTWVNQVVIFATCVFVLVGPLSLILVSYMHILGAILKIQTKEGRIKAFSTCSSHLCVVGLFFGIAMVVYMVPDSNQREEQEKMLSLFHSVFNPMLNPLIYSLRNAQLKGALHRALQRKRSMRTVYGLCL
How it was run: as §1

OR2A25 (Homo sapiens) = target: T5, OR2A25 (Homo sapiens) (UniProt A4D2G3)
T5 sequence (whole entry): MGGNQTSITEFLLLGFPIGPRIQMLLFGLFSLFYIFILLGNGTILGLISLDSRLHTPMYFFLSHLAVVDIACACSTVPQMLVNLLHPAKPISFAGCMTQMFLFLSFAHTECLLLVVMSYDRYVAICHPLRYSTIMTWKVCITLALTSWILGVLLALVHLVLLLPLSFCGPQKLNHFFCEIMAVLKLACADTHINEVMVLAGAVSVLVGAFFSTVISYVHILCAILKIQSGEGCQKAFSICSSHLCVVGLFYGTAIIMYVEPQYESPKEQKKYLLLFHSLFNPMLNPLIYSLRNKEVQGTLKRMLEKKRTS
How it was run: as §1

OR2A2 = system: T6, OR2A2
T6 sequence (whole entry): T4 sequence (whole entry) with F280L
How it was run: as §1

OR2A4 (Homo sapiens) = target: T7, OR2A4 (Homo sapiens) (UniProt O95047)
T7 sequence (whole entry): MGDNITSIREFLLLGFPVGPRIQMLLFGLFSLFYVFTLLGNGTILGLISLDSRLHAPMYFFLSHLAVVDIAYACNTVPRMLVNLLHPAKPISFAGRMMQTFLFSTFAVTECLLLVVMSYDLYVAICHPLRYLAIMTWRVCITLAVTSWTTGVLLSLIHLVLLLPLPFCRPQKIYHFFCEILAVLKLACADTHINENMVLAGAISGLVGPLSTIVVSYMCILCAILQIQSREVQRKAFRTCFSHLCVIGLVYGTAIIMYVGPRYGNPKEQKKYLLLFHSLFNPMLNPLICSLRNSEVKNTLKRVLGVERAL
How it was run: as §1

OR2A5 (Homo sapiens) = target: T8, OR2A5 (Homo sapiens) (UniProt Q96R48)
T8 sequence (whole entry): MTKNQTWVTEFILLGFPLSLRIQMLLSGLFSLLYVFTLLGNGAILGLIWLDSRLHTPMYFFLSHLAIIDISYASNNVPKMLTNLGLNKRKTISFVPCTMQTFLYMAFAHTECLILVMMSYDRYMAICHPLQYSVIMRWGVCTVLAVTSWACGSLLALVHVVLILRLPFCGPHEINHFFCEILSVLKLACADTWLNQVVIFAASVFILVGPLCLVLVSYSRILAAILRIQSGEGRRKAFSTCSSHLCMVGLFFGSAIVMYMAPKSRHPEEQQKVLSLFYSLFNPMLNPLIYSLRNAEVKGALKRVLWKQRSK
How it was run: as §1

OR2A5 I126V A202S A255T = system: T9, OR2A5 I126V A202S A255T
T9 sequence (whole entry): T8 sequence (whole entry) with I126V, A202S, A255T
How it was run: as §1

OR2A7 (Homo sapiens) = target: T10, OR2A7 (Homo sapiens) (UniProt Q96R45)
T10 sequence (whole entry): T7 sequence (whole entry) with R9T, R238C, V250F
How it was run: as §1

OR2A7 = system: T11, OR2A7
T11 sequence (whole entry): T7 sequence (whole entry) with R238C, V250F
How it was run: as §1

OR2AE1 (Homo sapiens) = target: T12, OR2AE1 (Homo sapiens) (UniProt Q8NHA4)
T12 sequence (whole entry): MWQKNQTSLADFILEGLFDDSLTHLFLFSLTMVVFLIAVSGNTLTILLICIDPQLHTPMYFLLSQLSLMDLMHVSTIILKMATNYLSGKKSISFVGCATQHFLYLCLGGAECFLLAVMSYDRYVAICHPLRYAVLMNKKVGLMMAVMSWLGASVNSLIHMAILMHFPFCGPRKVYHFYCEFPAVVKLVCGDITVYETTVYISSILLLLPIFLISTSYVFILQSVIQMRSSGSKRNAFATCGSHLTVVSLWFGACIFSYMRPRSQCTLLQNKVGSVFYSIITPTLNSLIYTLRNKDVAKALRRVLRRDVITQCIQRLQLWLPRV
How it was run: as §1

OR2AG1 (Homo sapiens) = target: T13, OR2AG1 (Homo sapiens) (UniProt Q9H205)
T13 sequence (whole entry): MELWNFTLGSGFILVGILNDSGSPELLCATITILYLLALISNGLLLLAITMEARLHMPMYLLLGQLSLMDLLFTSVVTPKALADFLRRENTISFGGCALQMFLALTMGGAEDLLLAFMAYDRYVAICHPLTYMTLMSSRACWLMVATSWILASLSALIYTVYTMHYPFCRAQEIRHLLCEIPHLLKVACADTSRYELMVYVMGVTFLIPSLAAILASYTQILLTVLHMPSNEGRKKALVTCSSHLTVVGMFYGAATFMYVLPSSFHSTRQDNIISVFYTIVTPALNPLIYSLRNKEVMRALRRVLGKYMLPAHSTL
How it was run: as §1

OR2AG2 (Homo sapiens) = target: T14, OR2AG2 (Homo sapiens) (UniProt A6NM03)
T14 sequence (whole entry): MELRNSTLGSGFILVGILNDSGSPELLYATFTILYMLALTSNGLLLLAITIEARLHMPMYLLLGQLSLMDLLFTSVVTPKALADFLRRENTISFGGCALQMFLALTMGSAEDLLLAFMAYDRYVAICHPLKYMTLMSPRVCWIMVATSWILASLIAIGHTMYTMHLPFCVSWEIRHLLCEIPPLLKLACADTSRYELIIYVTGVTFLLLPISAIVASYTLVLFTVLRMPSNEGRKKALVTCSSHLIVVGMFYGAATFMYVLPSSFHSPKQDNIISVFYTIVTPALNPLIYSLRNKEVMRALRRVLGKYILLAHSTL
How it was run: as §1

OR2AK2 (Homo sapiens) = target: T15, OR2AK2 (Homo sapiens) (UniProt Q8NG84)
T15 sequence (whole entry): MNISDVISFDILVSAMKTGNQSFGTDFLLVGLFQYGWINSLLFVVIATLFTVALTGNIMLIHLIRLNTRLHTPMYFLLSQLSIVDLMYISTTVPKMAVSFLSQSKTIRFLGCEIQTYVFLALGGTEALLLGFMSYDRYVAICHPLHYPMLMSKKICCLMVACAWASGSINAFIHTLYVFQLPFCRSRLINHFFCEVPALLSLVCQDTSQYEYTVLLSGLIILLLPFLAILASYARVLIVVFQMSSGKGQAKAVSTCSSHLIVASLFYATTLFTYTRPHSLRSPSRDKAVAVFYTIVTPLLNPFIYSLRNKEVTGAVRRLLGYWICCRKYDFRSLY
How it was run: as §1

OR2AP1 (Homo sapiens) = target: T16, OR2AP1 (Homo sapiens) (UniProt Q8NGE2)
T16 sequence (whole entry): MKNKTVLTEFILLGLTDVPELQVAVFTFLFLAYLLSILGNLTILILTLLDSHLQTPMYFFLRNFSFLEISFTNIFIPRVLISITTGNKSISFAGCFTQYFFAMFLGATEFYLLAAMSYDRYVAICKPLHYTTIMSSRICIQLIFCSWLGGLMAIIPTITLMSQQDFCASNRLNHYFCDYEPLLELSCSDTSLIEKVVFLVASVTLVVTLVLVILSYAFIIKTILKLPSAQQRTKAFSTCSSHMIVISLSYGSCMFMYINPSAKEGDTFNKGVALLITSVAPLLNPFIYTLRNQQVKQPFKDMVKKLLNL
How it was run: as §1

OR2AT4 (Homo sapiens) = target: T17, OR2AT4 (Homo sapiens) (UniProt A6NND4)
T17 sequence (whole entry): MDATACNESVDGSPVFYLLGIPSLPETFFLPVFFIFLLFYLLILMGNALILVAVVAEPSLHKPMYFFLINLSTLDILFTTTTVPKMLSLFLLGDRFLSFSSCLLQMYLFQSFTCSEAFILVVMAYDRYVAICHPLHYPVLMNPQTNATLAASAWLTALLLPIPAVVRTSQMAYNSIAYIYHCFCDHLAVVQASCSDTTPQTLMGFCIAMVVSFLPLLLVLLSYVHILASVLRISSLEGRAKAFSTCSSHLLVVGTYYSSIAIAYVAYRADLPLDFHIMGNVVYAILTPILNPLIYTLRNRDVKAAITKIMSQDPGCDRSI
How it was run: as §1

OR2B11 (Homo sapiens) = target: T18, OR2B11 (Homo sapiens) (UniProt Q5JQS5)
T18 sequence (whole entry): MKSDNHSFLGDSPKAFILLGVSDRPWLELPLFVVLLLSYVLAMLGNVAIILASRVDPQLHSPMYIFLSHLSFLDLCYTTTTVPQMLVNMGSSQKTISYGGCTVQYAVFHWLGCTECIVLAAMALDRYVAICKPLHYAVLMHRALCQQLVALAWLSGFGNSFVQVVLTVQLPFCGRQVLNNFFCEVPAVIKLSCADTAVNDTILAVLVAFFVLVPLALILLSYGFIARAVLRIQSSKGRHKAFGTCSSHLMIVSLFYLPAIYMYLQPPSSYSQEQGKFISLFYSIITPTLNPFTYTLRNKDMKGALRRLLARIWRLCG
How it was run: as §1

OR2B2 (Homo sapiens) = target: T19, OR2B2 (Homo sapiens) (UniProt Q9GZK3)
T19 sequence (whole entry): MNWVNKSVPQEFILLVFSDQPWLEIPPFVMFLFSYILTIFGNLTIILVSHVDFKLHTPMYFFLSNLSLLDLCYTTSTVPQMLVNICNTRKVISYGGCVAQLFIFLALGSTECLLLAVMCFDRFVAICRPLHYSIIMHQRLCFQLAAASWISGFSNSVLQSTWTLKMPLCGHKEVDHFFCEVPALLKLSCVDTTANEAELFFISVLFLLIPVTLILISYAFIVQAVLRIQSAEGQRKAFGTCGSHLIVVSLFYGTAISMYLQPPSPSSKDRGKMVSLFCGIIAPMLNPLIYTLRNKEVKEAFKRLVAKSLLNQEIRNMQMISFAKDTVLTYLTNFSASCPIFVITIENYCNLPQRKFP
How it was run: as §1

Measured: odorant receptor agonist call

Cc1cnc(C)c(C)n1
inactive: all assays above
